Data: ChEMBL document CHEMBL4665862, “Synthesis and biological activity of C-7, C-9 and C-10 modified taxane analogues from 1-deoxybaccatin VI” (Bioorg Med Chem, 2020)

Tests used:
[1] = test system: A549; experiment: Cytotoxicity against human A549 cells assessed as reduction in cell viability incubated for 72 hrs by CCK-8 assay; format: functional, cell-based; conditions: A549, 72 h
Method in brief: (§1)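 Exponentially growing human tumour cells were exposed for 72 h to compounds formulated in DMSO solution. Cell survival was read by the CCK-8 method, and IC50 values were taken from the dose–response curves.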

[2] = Cytotoxicity against human drug-resistant A549/T cells assessed as reduction in cell viability incubated for 72 hrs by CCK-8 assay; format: functional, cell-based; conditions: A549, 72 h; method in brief: as §1
[3] = test system: MDA-MB-231; experiment: Cytotoxicity against human MDA-MB-231 cells assessed as reduction in cell viability incubated for 72 hrs by CCK-8 assay; format: functional, cell-based; conditions: MDA-MB-231, 72 h; method in brief: as §1
[4] = Potency index, ratio of paclitaxel IC50 to compound IC50 for cytotoxicity against drug-resistant human A549/T cells assessed as reduction in cell viability incubated for 72 hrs by CCK-8 assay; format: functional

With `CC(=O)O[C@H]1C[C@H]2OC[C@@]2(OC(C)=O)[C@H]2[C@H](OC(=O)c3ccccc3)C3C[C@H](OC(=O)[C@H](O)[C@@H](NC(=O)c4ccccc4F)c4ccccc4)C(C)=C([C@H]4OC(=O)O[C@@H]4[C@]12C)C3(C)C` (some centres undefined) the IC50 [1] was 115 nM, the IC50 [2] was 4900 nM and the IC50 [3] was 182 nM.
With `CC(=O)O[C@H]1C[C@H]2OC[C@@]2(OC(C)=O)[C@H]2[C@H](OC(=O)c3ccccc3)C3C[C@H](OC(=O)[C@H](O)[C@@H](NC(=O)c4ccc(F)cc4)c4ccccc4)C(C)=C([C@H]4OC(=O)O[C@@H]4[C@]12C)C3(C)C` (some centres undefined) the IC50 [1] was 133 nM, the IC50 [2] was 1030 nM and the IC50 [3] was 209 nM.
For `CC(=O)O[C@H]1C[C@H]2OC[C@@]2(OC(C)=O)[C@H]2[C@H](OC(=O)c3ccccc3)C3C[C@H](OC(=O)[C@H](O)[C@@H](NC(=O)c4ccc(C)cc4)c4ccccc4)C(C)=C([C@H]4OC(=O)O[C@@H]4[C@]12C)C3(C)C` (some centres undefined), the IC50 [1] was 62 nM, the Ratio [4] was 7 and the IC50 [2] was 229 nM. The IC50 [3] was 119 nM.
Work on `CC(=O)O[C@H]1C[C@H]2OC[C@@]2(OC(C)=O)[C@H]2[C@H](OC(=O)c3ccccc3)C3C[C@H](OC(=O)[C@H](O)[C@@H](NC(=O)c4ccccc4)c4ccccc4)C(C)=C([C@H]4OC(=O)O[C@@H]4[C@]12C)C3(C)C` (some centres undefined) yielded an IC50 [1] of 22 nM, a Ratio [4] of 7 and an IC50 [2] of 229 nM. It also gave an IC50 [3] of 124 nM.
Work on `COc1cccc(C(=O)N[C@@H](c2ccccc2)[C@@H](O)C(=O)O[C@H]2CC3[C@@H](OC(=O)c4ccccc4)[C@@H]4[C@]5(OC(C)=O)CO[C@@H]5C[C@H](OC(C)=O)[C@@]4(C)[C@H]4OC(=O)O[C@@H]4C(=C2C)C3(C)C)c1` (some centres undefined) yielded an IC50 [1] of 69 nM, an IC50 [2] of 3020 nM and an IC50 [3] of 68 nM.
`CC(=O)O[C@H]1C[C@H]2OC[C@@]2(OC(C)=O)[C@H]2[C@H](OC(=O)c3ccccc3)C3C[C@H](OC(=O)[C@H](O)[C@@H](NC(=O)c4cccc(Br)c4)c4ccccc4)C(C)=C([C@H]4OC(=O)O[C@@H]4[C@]12C)C3(C)C` (some centres undefined) showed an IC50 [1] of 329 nM, an IC50 [2] of 2880 nM and an IC50 [3] of 2020 nM.
Work on `CC(=O)O[C@H]1C(=O)[C@@]2(C)[C@H]([C@H](OC(=O)c3ccccc3)[C@]3(O)C[C@H](OC(=O)[C@H](O)[C@@H](NC(=O)c4ccccc4)c4ccccc4)C(C)=C1C3(C)C)[C@]1(OC(C)=O)CO[C@@H]1C[C@@H]2O` [PACLITAXEL] yielded an IC50 [1] of 13 nM, an IC50 [2] of 1580 nM and an IC50 [3] of 20 nM.
In the case of `CC(=O)O[C@H]1C[C@H]2OC[C@@]2(OC(C)=O)[C@H]2[C@H](OC(=O)c3ccccc3)C3C[C@H](OC(=O)[C@H](O)[C@@H](NC(=O)c4ccc(F)c(F)c4)c4ccccc4)C(C)=C([C@H]4OC(=O)O[C@@H]4[C@]12C)C3(C)C` (some centres undefined), the IC50 [1] is reported as 408 nM, the IC50 [2] is reported as 2880 nM and the IC50 [3] is reported as 1950 nM.
Work on `CC(=O)O[C@H]1C[C@H]2OC[C@@]2(OC(C)=O)[C@H]2[C@H](OC(=O)c3ccccc3)C3C[C@H](OC(=O)[C@H](O)[C@@H](NC(=O)c4cccc(F)c4)c4ccccc4)C(C)=C([C@H]4OC(=O)O[C@@H]4[C@]12C)C3(C)C` (some centres undefined) yielded an IC50 [1] of 68 nM, an IC50 [2] of 2340 nM and an IC50 [3] of 183 nM.
